Source: ChEMBL document CHEMBL1139934, “Synthesis and biological activity of imidazopyridine anticoccidial agents: part I” (Eur J Med Chem, 2007)

Assays:
Eimeria maxima [1] = experiment: Anticococcidal activity against Eimeria maxima in Chick assessed as reduction in oocyte at 25 ppm relative to control; type: functional; parameters: scale not given: the % may be the effect or the level left
Method in brief: (§1)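 Expanded Mini-Assay Coccidiosis (ExMAC) in chickens infected with E. tenella, E. acervulina, E. mitis and E. maxima. Compound given in the feed at the stated ppm. Efficacy for each species is scored 0 to 4 from the percent oocyst reduction relative to an untreated control. Where a compound was tested more than once, all values are reported.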

Eimeria mitis [2] = experiment: Anticococcidal activity against Eimeria mitis in Chick assessed as reduction in oocyte at 25 ppm relative to control; type: functional; parameters: scale not given: the % may be the effect or the level left; method in brief: as §1
Eimeria tenella [3] = experiment: Anticococcidal activity against Eimeria tenella in Chick assessed as reduction in oocyte at 25 ppm relative to control; type: functional; parameters: scale not given: the % may be the effect or the level left; method in brief: as §1
Eimeria acervulina [4] = experiment: Anticococcidal activity against Eimeria acervulina in Chick assessed as reduction in oocyte at 25 ppm relative to control; type: functional; parameters: scale not given: the % may be the effect or the level left; method in brief: as §1
[5] = target: cGMP-dependent protein kinase (Eimeria tenella, UniProt Q8MMZ8); experiment: Inhibition of Eimeria tenella cGMP-dependent protein kinase by Ten_K assay
cGMP-dependent protein kinase, sequence (Q8MMZ8 whole entry): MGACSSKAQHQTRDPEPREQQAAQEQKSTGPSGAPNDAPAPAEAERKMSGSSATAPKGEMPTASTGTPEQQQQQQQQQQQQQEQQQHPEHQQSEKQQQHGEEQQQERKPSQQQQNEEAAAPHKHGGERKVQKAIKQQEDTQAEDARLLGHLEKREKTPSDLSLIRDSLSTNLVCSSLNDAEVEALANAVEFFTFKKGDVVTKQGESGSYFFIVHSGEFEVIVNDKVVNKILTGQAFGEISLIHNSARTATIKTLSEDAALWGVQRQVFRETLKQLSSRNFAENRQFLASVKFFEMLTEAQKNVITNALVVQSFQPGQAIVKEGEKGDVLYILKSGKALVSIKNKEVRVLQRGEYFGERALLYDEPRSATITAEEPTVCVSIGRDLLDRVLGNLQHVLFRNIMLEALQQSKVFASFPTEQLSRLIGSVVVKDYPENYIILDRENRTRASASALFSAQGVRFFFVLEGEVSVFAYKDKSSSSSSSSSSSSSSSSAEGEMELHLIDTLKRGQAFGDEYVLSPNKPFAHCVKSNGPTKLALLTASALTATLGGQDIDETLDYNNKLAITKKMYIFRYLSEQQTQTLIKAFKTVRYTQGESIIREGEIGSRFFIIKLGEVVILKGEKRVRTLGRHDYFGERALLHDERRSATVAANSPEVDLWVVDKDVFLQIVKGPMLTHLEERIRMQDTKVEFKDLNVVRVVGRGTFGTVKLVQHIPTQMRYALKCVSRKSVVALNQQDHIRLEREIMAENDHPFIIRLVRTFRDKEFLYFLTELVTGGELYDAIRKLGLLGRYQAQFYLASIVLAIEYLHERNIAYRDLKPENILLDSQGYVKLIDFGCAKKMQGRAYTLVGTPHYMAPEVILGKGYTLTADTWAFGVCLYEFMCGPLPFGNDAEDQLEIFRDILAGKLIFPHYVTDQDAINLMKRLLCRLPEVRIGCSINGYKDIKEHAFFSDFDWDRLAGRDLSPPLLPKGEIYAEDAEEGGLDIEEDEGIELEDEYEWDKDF
Method in brief: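 Ten_K (Tenella Kinase) assay measuring inhibition of E. tenella PKG enzyme activity. Result expressed as the concentration giving 50% inhibition (IC50, nM). Where a compound was tested more than once, all values are reported.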

Eimeria acervulina [6] = experiment: Anticococcidal activity against Eimeria acervulina in Chick assessed as reduction in oocyte at 12.5 ppm relative to control; type: functional; parameters: scale not given: the % may be the effect or the level left; method in brief: as §1
Eimeria mitis [7] = experiment: Anticococcidal activity against Eimeria mitis in Chick assessed as reduction in oocyte at 12.5 ppm relative to control; type: functional; parameters: scale not given: the % may be the effect or the level left; method in brief: as §1
Eimeria tenella [8] = experiment: Anticococcidal activity against Eimeria tenella in Chick assessed as reduction in oocyte at 6.25 ppm relative to control; type: functional; parameters: scale not given: the % may be the effect or the level left; method in brief: as §1
Eimeria mitis [9] = experiment: Anticococcidal activity against Eimeria mitis in Chick assessed as reduction in oocyte at 6.25 ppm relative to control; type: functional; parameters: scale not given: the % may be the effect or the level left; method in brief: as §1
Eimeria tenella [10] = experiment: Anticococcidal activity against Eimeria tenella in Chick assessed as reduction in oocyte at 12.5 ppm relative to control; type: functional; parameters: scale not given: the % may be the effect or the level left; method in brief: as §1
Eimeria acervulina [11] = experiment: Anticococcidal activity against Eimeria acervulina in Chick assessed as reduction in oocyte at 6.25 ppm relative to control; type: functional; parameters: scale not given: the % may be the effect or the level left; method in brief: as §1
Eimeria maxima [12] = experiment: Anticococcidal activity against Eimeria maxima in Chick assessed as reduction in oocyte at 12.5 ppm relative to control; type: functional; parameters: scale not given: the % may be the effect or the level left; method in brief: as §1

IC50 [5] [nM] | Compound | Activity (Eimeria maxima [1]) [%] | Activity (Eimeria mitis [2]) [%] | Activity (Eimeria tenella [3]) [%] | Activity (Eimeria acervulina [4]) [%] | Activity (Eimeria acervulina [6]) [%] | Activity (Eimeria mitis [7]) [%] | Activity (Eimeria tenella [8]) [%] | Activity (Eimeria mitis [9]) [%] | Activity (Eimeria tenella [10]) [%] | Activity (Eimeria acervulina [11]) [%] | Activity (Eimeria maxima [12]) [%]
0.08 | Cc1ccccc1CNc1nccc(-c2c(-c3ccc(F)cc3)nc3cc(CN(C)C)ccn23)n1 | 50 | <50 | <50 | <50 |  |  |  |  |  |  | 
0.083 | Cc1cccc(CNc2nccc(-c3c(-c4ccc(F)cc4)nc4cc(CN(C)C)ccn34)n2)c1 | <50 | <50 | 80 | <50 |  |  |  |  |  |  | 
0.45 | COC(=O)Nc1nccc(-c2c(-c3ccc(F)cc3)nc3cc(CN(C)C)ccn23)n1 | 80 | <50 | 80 | 80 | 80 | <50 |  |  | 80 |  | 80
0.066 | CN(C)Cc1ccn2c(-c3ccnc(NCc4ccc(F)cc4)n3)c(-c3ccc(F)cc3)nc2c1 | 80 | 80 | 80 | 80 | <50 | <50 |  |  | <50 |  | <50
0.18 | CN(C)Cc1ccn2c(-c3ccnc(NCc4cccc(Cl)c4)n3)c(-c3ccc(F)cc3)nc2c1 | 80 | <50 | <50 | <50 |  |  |  |  |  |  | 
4.39 | CN(C)Cc1ccn2c(-c3ccnc(NC(=O)NC(C)(C)C)n3)c(-c3ccc(F)cc3)nc2c1 |  |  |  |  | 80 | 80 |  |  | 80 |  | 80
0.121 | Cc1ccc(CNc2nccc(-c3c(-c4ccc(F)cc4)nc4cc(CN(C)C)ccn34)n2)cc1 | 80 | <50 | <50 | 50 |  |  |  |  |  |  | 
0.1 | CCCCCNc1nccc(-c2c(-c3ccc(F)cc3)nc3cc(CN(C)C)ccn23)n1 | 80 | 50 | <50 | 80 |  |  |  |  |  |  | 
0.24 | CN(C)Cc1ccn2c(-c3ccnc(NCc4ccc(Cl)cc4)n3)c(-c3ccc(F)cc3)nc2c1 | <50 | <50 | <50 | <50 |  |  |  |  |  |  | 
0.13 | CCCCCCNc1nccc(-c2c(-c3ccc(F)cc3)nc3cc(CN(C)C)ccn23)n1 | <50 | <50 | 80 | <50 |  |  |  |  |  |  | 
0.056 | CN(C)Cc1ccn2c(-c3ccnc(NCc4ccccc4Cl)n3)c(-c3ccc(F)cc3)nc2c1 | 80 | <50 | 50 | <50 |  |  |  |  |  |  | 
0.25 | COCCCNc1nccc(-c2c(-c3ccc(F)cc3)nc3cc(CN(C)C)ccn23)n1 | 50 | <50 | 80 | 80 |  |  |  |  |  |  | 

Further lines, the compound ahead of its results:

Compound | IC50 [5] [nM] | Activity (Eimeria maxima [1]) [%] | Activity (Eimeria mitis [2]) [%] | Activity (Eimeria tenella [3]) [%] | Activity (Eimeria acervulina [4]) [%] | Activity (Eimeria acervulina [6]) [%] | Activity (Eimeria mitis [7]) [%] | Activity (Eimeria tenella [8]) [%] | Activity (Eimeria mitis [9]) [%] | Activity (Eimeria tenella [10]) [%] | Activity (Eimeria acervulina [11]) [%] | Activity (Eimeria maxima [12]) [%]
CN(C)Cc1ccn2c(-c3ccnc(NCc4ccccc4F)n3)c(-c3ccc(F)cc3)nc2c1 | 0.087 | 80 | 80 | 80 | <50 |  |  |  |  |  |  | 
CN(C)Cc1ccn2c(-c3ccnc(NCc4cccc(F)c4F)n3)c(-c3ccc(F)cc3)nc2c1 | 0.12 | <50 | <50 | <50 | <50 |  |  |  |  |  |  | 
CN(C)Cc1ccn2c(-c3nc(N)ncc3C#N)c(-c3ccc(F)cc3)nc2c1 | 1.6 | <50 | <50 | <50 | <50 |  |  |  |  |  |  | 
CN(C)Cc1ccn2c(-c3ccnc(N)n3)c(-c3ccc(F)c(Br)c3)nc2c1 | 0.16 | 80 | <50 | 80 | 80 |  |  |  |  |  |  | 
CN(C)Cc1ccn2c(-c3ccnc(N)n3)c(-c3ccc(F)cc3F)nc2c1 | 0.1 |  | 80 | 80 | 100 | 100 | 80 | 80 | 50 | 100 | 100 | 
CN(C)Cc1ccn2c(-c3ccnc(NS(=O)(=O)c4ccccc4)n3)c(-c3ccc(F)cc3)nc2c1 | 0.25 | <50 | <50 | <50 | <50 |  |  |  |  |  |  | 
CN(C)Cc1ccn2c(-c3ccnc(NCc4ccc(F)c(F)c4)n3)c(-c3ccc(F)cc3)nc2c1 | 0.06 | <50 | <50 | <50 | <50 |  |  |  |  |  |  | 
CN(C)Cc1ccn2c(-c3ccnc(NCc4cc(F)cc(F)c4)n3)c(-c3ccc(F)cc3)nc2c1 | 0.11 | 80 | <50 | 80 | 80 | <50 | <50 |  |  | <50 |  | <50
CN(C)Cc1ccn2c(-c3nc(N)ncc3Br)c(-c3ccc(F)cc3)nc2c1 | 5.8 | 50 | <50 | 50 | <50 |  |  |  |  |  |  | 
CN(C)Cc1ccn2c(-c3ccnc(NCc4cc(F)ccc4F)n3)c(-c3ccc(F)cc3)nc2c1 | 0.026 | 80 | <50 | <50 | <50 |  |  |  |  |  |  | 
Cc1cc(-c2nc3cc(CN(C)C)ccn3c2-c2ccnc(N)n2)ccc1F | 0.23 |  | 80 | 80 | 80 | 80 | 80 | 80 | 80 | 80 | 80 | 
CCCNc1nccc(-c2c(-c3ccc(F)cc3)nc3cc(CN(C)C)ccn23)n1 |  |  |  |  |  | 80 | 80 |  |  | 80 |  | 80
CN(C)Cc1ccn2c(-c3ccnc(NCc4ccc(F)cc4F)n3)c(-c3ccc(F)cc3)nc2c1 | 0.15 | 80 | <50 | <50 | <50 |  |  |  |  |  |  | 
CN(C)Cc1ccn2c(-c3ccnc(N)n3)c(-c3ccc(Cl)cc3)nc2c1 | 0.41 |  | 50 | 80 | 50 | <50 | <50 |  |  | <50 |  | 
CN(C)Cc1ccn2c(-c3ccnc(Nc4ccccn4)n3)c(-c3ccc(F)cc3)nc2c1 | 0.4 | 80 | 80 | 80 | <50 | <50 | 80 |  |  | 80 |  | 50
